Measurements published in ChEMBL document CHEMBL3853352, “Anti-tubercular activities of 5,6,7,8-tetrahydrobenzo[4,5]thieno[2,3-d]pyrimidin-4-amine analogues endowed with high activity toward non-replicative Mycobacterium tuberculosis” (Bioorg Med Chem, 2016).
Values after ≈ are worked out from the molar mass of the structure shown.

Tests used:
[1] = Cytotoxicity against mouse RAW264.7 cells assessed as inhibition of cell proliferation at 50 ug/ml after 48 hrs by MTT assay; type: toxicity
How it was run: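 RAW 264.7 mouse macrophages grown in RPMI with 10% FBS and penicillin/streptomycin, then seeded at about 5000 cells/well on poly-L-lysine-coated plates. Pre-incubated 24 h at 37 °C, 5% CO2, then exposed to compound for 48 h. MTT (0.5 mg/ml) added for 3 h and formazan read at 595 nm.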

[2] = system: Mycobacterium tuberculosis H37Rv; experiment: Inhibition of Mycobacterium tuberculosis ADH assessed as decrease in conversion of L-alanine to pyruvate at 25 uM by measuring NADH by spectrophotometry
[3] = system: Mycobacterium tuberculosis; experiment: Antimycobacterial activity against Mycobacterium tuberculosis H37Rv after 7 days by MABA; type: functional; conditions: 168 h
How it was run: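 M. tuberculosis H37Rv inoculum taken from fresh LJ medium, resuspended in 7H9-S (7H9, 0.1% casitone, 0.5% glycerol, OADC), adjusted to McFarland No. 1 and diluted 1:20. Serial two-fold drug dilutions in 7H9-S, with growth and sterile controls. Incubated 7 days at 37 °C in normal atmosphere, then alamar blue added and incubated overnight. MIC = lowest concentration preventing the blue-to-pink change.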

[4] = Inhibition of Mycobacterium tuberculosis ADH assessed as decrease in conversion of L-alanine to pyruvate by measuring NADH by spectrophotometry; set-up: species or system Mycobacterium tuberculosis H37Rv
How it was run: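 Mtb L-AlaDH oxidative deamination of L-alanine to pyruvate at 37 °C. NADH formation read at 340 nm. Compounds tested from 25 µM to 0.5 µM. Background read from the reaction mixture without enzyme. IC50 values calculated from the concentration series.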

[5] = biological target: T1, L-lysine-epsilon aminotransferase (Mycobacterium tuberculosis) (UniProt P9WQ77); experiment: Inhibition of Mycobacterium tuberculosis LAT at 25 uM
T1 sequence (whole entry): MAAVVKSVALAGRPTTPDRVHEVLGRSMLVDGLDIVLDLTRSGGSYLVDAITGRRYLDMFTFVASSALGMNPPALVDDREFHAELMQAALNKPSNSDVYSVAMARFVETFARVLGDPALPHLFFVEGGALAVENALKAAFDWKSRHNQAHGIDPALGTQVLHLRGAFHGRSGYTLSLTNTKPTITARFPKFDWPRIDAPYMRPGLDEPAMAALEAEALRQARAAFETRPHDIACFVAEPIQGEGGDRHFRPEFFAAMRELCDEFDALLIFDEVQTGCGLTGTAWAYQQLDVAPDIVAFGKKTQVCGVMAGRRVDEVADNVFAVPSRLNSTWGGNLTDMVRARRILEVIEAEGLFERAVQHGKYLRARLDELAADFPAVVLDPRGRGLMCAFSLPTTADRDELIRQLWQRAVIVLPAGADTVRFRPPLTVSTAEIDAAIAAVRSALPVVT

[6] = system: Mycobacterium tuberculosis; experiment: Antimycobacterial activity against dormant stage of Mycobacterium tuberculosis H37Rv assessed as reduction in bacterial growth under nutrient starved conditions at 10 ug/ml for 7 days measured after 28 days; type: functional
How it was run: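 H37Rv grown in 7H9/OADC, washed twice and resuspended in PBS, then held in sealed bottles at 37 °C for 6 weeks. Starved cultures exposed to compound at 10 ug/ml for 7 days. Cells diluted 10-fold serially to 10^-6 in 7H9/OADC and plated in triplicate. Incubated 28 days at 37 °C without agitation; wells with visible growth scored positive and MPN calculated.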

SMILES | inhibition at 48 h, 50 ug/ml [1] [%] | inhibition [2] [%] | MIC [3] [µM] | IC50 [4] [µM] | inhibition [5] [%] | fold change (FC) [6]
Cc1ccc(Nc2nc(C3CC3)nc3sc4c(c23)CCCC4)cc1 | 16.2 | 50 | 74.5 (≈ 25 µg/mL) | 13.4 | < 50 | –
Cc1cccc(C)c1Nc1nc(-c2ccccc2)nc2sc3c(c12)CCCC3 | 25.5 | 50 | 8.11 (≈ 3.13 µg/mL) | 8.82 | < 50 | >1
Cc1ccc(Nc2nc(-c3ccccc3)nc3sc4c(c23)CCCC4)c(C)c1 | 7.97 | 50 | 16.2 (≈ 6.25 µg/mL) | 9.96 | < 50 | >1
CCc1nc(Nc2ccccc2)c2c3c(sc2n1)CCCC3 | 7.82 | 50 | 20.2 (≈ 6.25 µg/mL) | 15.1 | < 50 | >1
CC[C@@H](CO)NCCN[C@@H](CC)CO [ETHAMBUTOL] | – | – | 7.64 (≈ 1.56 µg/mL) | > 25 | – | –
CCc1nc(Nc2ccc(Cl)cc2)c2c3c(sc2n1)CCCC3 | 15.6 | 50 | 18.2 (≈ 6.25 µg/mL) | 4.94 | < 50 | >1
CCc1nc(Nc2ccc(Br)cc2)c2c3c(sc2n1)CCCC3 | 12.6 | 50 | 32.2 (≈ 12.5 µg/mL) | 6.54 | < 50 | >1
Fc1ccc(Nc2nc(-c3ccccc3)nc3sc4c(c23)CCCC4)cc1 | 33.4 | 50 | 33.3 (≈ 12.5 µg/mL) | 12.2 | < 50 | –
Cc1ccc(C)c(Nc2nc(-c3ccccc3)nc3sc4c(c23)CCCC4)c1 | 3.23 | 50 | 2.02 (≈ 0.779 µg/mL) | 5.82 | < 50 | >1
c1ccc(CNc2nc(C3CC3)nc3sc4c(c23)CCCC4)cc1 | 23.1 | 50 | 18.6 (≈ 6.25 µg/mL) | 4.23 | < 50 | >1
c1ccc(CCNc2nc(C3CC3)nc3sc4c(c23)CCCC4)cc1 | 17.4 | 50 | 35.8 (≈ 12.5 µg/mL) | 17 | < 50 | –
c1ccc(Nc2nc(C3CC3)nc3sc4c(c23)CCCC4)cc1 | 8.8 | – | 9.72 (≈ 3.12 µg/mL) | > 25 | < 50 | –
Cc1ccc(Nc2nc(-c3ccccc3)nc3sc4c(c23)CCCC4)cc1 | 41.1 | 50 | 33.6 (≈ 12.5 µg/mL) | 7.97 | < 50 | >1
COc1ccc(Nc2nc(-c3ccccc3)nc3sc4c(c23)CCCC4)cc1 | 28.2 | 50 | 16.1 (≈ 6.25 µg/mL) | 8.72 | < 50 | >1
Clc1ccc(Nc2nc(-c3ccccc3)nc3sc4c(c23)CCCC4)cc1 | 20.8 | 50 | 63.8 (≈ 25 µg/mL) | 2.72 | < 50 | >1
c1ccc(Nc2nc(-c3ccccc3)nc3sc4c(c23)CCCC4)cc1 | 7.15 | 50 | 4.36 (≈ 1.56 µg/mL) | 11.4 | < 50 | >1
c1ccc(CCNc2nc(-c3ccccc3)nc3sc4c(c23)CCCC4)cc1 | 24.6 | 50 | 64.8 (≈ 25 µg/mL) | 5.6 | < 50 | >1
Brc1ccc(Nc2nc(C3CC3)nc3sc4c(c23)CCCC4)cc1 | 33.4 | 50 | 15.6 (≈ 6.25 µg/mL) | 8.93 | < 50 | >1

SMILES | inhibition at 48 h, 50 ug/ml [1] [%] | inhibition [2] [%] | MIC [3] [µM] | IC50 [4] [µM] | inhibition [5] [%] | fold change (FC) [6]
c1ccc(CNc2nc(-c3ccccc3)nc3sc4c(c23)CCCC4)cc1 | 26.5 | 50 | 33.6 (≈ 12.5 µg/mL) | 9.68 | < 50 | >1
CCc1nc(Nc2c(C)cccc2C)c2c3c(sc2n1)CCCC3 | 26.5 | 50 | 18.5 (≈ 6.25 µg/mL) | 5.02 | < 50 | >1
Clc1ccc(Nc2nc(C3CC3)nc3sc4c(c23)CCCC4)cc1 | 15.5 | 50 | 8.78 (≈ 3.12 µg/mL) | 11.1 | < 50 | –
Brc1ccc(Nc2nc(-c3ccccc3)nc3sc4c(c23)CCCC4)cc1 | 20.4 | 50 | 28.6 (≈ 12.5 µg/mL) | 8.7 | < 50 | >1
CO[C@H]1/C=C/O[C@@]2(C)Oc3c(C)c(O)c4c(O)c(c(/C=N/N5CCN(C)CC5)c(O)c4c3C2=O)NC(=O)/C(C)=C\C=C\[C@H](C)[C@H](O)[C@@H](C)[C@@H](O)[C@@H](C)[C@H](OC(C)=O)[C@@H]1C [RIFAMPIN] | 9.56 | – | 0.23 (≈ 0.189 µg/mL) | > 25 | – | 2
Cc1cccc(C)c1Nc1nc(C2CC2)nc2sc3c(c12)CCCC3 | 13.5 | 50 | 17.9 (≈ 6.25 µg/mL) | 7.55 | < 50 | >1
CCc1nc(Nc2ccc(C)cc2)c2c3c(sc2n1)CCCC3 | 15.6 | 50 | 77.3 (≈ 25 µg/mL) | 3.26 | < 50 | >1
Cc1ccc(Nc2nc(C3CC3)nc3sc4c(c23)CCCC4)c(C)c1 | 23.9 | 50 | 71.5 (≈ 25 µg/mL) | 9 | < 50 | >1
COc1ccc(Nc2nc(C3CC3)nc3sc4c(c23)CCCC4)cc1 | 34.4 | – | 17.8 (≈ 6.25 µg/mL) | > 25 | < 50 | >1
CCc1nc(Nc2ccc(C)cc2C)c2c3c(sc2n1)CCCC3 | 9.65 | 50 | 74.1 (≈ 25 µg/mL) | 7.41 | < 50 | >1
CCc1nc(Nc2ccc(OC)cc2)c2c3c(sc2n1)CCCC3 | 15.2 | 50 | 73.7 (≈ 25 µg/mL) | 4.68 | < 50 | >1
CCc1nc(NCc2ccccc2)c2c3c(sc2n1)CCCC3 | 7.05 | 50 | 38.6 (≈ 12.5 µg/mL) | 6.03 | < 50 | >1
Fc1ccc(Nc2nc(C3CC3)nc3sc4c(c23)CCCC4)cc1 | 4.82 | – | 36.8 (≈ 12.5 µg/mL) | 8.91 | < 50 | >1
Cc1ccc(C)c(Nc2nc(C3CC3)nc3sc4c(c23)CCCC4)c1 | 16.3 | 50 | 35.8 (≈ 12.5 µg/mL) | 2.07 | < 50 | >1
CCc1nc(Nc2cc(C)ccc2C)c2c3c(sc2n1)CCCC3 | 29.9 | – | 74.1 (≈ 25 µg/mL) | > 25 | < 50 | –
COc1c(N2C[C@@H]3CCCN[C@@H]3C2)c(F)cc2c(=O)c(C(=O)O)cn(C3CC3)c12 [MOXIFLOXACIN] | – | – | 1.26 (≈ 0.506 µg/mL) | > 25 | – | 2.7
NNC(=O)c1ccncc1 [ISONIAZID] | 12.2 | – | 0.66 (≈ 0.0905 µg/mL) | > 25 | – | 1.2
CCc1nc(Nc2ccc(F)cc2)c2c3c(sc2n1)CCCC3 | 14 | 50 | 38.2 (≈ 12.5 µg/mL) | 6.05 | < 50 | >1
